{"source": "ChEMBL document CHEMBL1145471", "about": "“Small molecule regulators of autophagy identified by an image-based high-throughput screen” (Proc Natl Acad Sci U S A, 2007)", "format_in_all_cases": "functional", "key": {"H4 [1]": {"tested_on": "H4", "assay": "Increase in long-lived protein degradation in human H4 cells after 1 hr relative to control", "design": "concentration or dose not given beside the values"}, "H4 [2]": {"tested_on": "H4", "assay": "Increase in light chain 3-GFP+ autophagosome vesicle intensity per cell in human H4 cells at 4.8 uM after 24 hrs by high throughput fluorescence microscopy relative to control", "in_short": "(§1)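 H4 cells stably expressing LC3-GFP, seeded in 96-well plates and exposed to compound for 24 h; fixed in 4% paraformaldehyde, nuclei stained with 3 μg/ml DAPI. Automated fluorescence microscopy scored number, size and intensity of LC3-GFP spots; values expressed relative to DMSO-treated wells, rapamycin positive control. Triplicate wells, mean ± SD; experiments repeated three times.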"}, "H4 [3]": {"tested_on": "H4", "assay": "Increase in long-lived protein degradation in human H4 cells after 4 hrs relative to control", "design": "concentration or dose not given beside the values"}, "H4 [4]": {"tested_on": "H4", "assay": "Induction of light chain 3-GFP level in human H4 cells at 4.8 uM after 24 hrs by high throughput fluorescence microscopy relative to control", "in_short": "(§2)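 H4 cells stably expressing LC3-GFP, kept in DMEM/10% FBS at 37°C, 5% CO2, were seeded in 96-well plates and exposed to compound for 24 h. Cells were then fixed in 4% paraformaldehyde and stained with 3 μg/ml DAPI. Automated fluorescence microscopy scored the number, size and intensity of LC3-GFP spots. Values are percent of DMSO wells, in triplicate, mean ± SD. Rapamycin served as positive control.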"}, "H4 [5]": {"tested_on": "H4", "assay": "Increase in long-lived protein degradation in human H4 cells after 24 hrs relative to control", "design": "concentration or dose not given beside the values"}, "H4 [6]": {"tested_on": "H4", "assay": "Induction of light chain 3-GFP level in human H4 cells at 7.71 uM after 24 hrs by high throughput fluorescence microscopy relative to control", "in_short": "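H4 cells stably expressing LC3-GFP, grown in DMEM with 10% FBS, penicillin/streptomycin and 2 mM L-glutamine at 37°C, 5% CO2. Cells were seeded in 96-well plates and exposed to library compounds at 3–12 μM for 24 h, then fixed in 4% paraformaldehyde and stained with 3 μg/ml DAPI. LC3-GFP spot number, size and intensity were measured by high-throughput fluorescence microscopy and expressed relative to DMSO. Triplicates, mean ± SD.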"}, "H4 [7]": {"tested_on": "H4", "assay": "Increase in light chain 3-GFP+ autophagosome vesicle number per cell in human H4 cells at 7.71 uM after 24 hrs by high throughput fluorescence microscopy relative to control", "in_short": "(§3)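 H4 cells stably expressing LC3-GFP were grown in DMEM with 10% FBS and 2 mM L-glutamine at 37°C, 5% CO2. They were exposed to each compound for 24 h, with DMSO as negative and rapamycin as positive control. Cells were then fixed in 4% paraformaldehyde and stained with 3 μg/ml DAPI. High-throughput fluorescence imaging scored LC3-GFP spot number, size and intensity, expressed relative to DMSO. Mean ± SD of triplicates; experiments repeated three times.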"}, "H4 [8]": {"tested_on": "H4", "assay": "Increase in long-lived protein degradation in human H4 cells after 2 hrs relative to control", "design": "concentration or dose not given beside the values"}, "H4 [9]": {"tested_on": "H4", "assay": "Increase in light chain 3-GFP+ autophagosome vesicle number per cell in human H4 cells at 4.8 uM after 24 hrs by high throughput fluorescence microscopy relative to control", "in_short": "as §2"}, "H4 [10]": {"tested_on": "H4", "assay": "Effect on FYVE-RFP+ vesicle intensity per cell in human H4 cells after 2 hrs relative to control", "design": "concentration or dose not given beside the values", "in_short": "(§4)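 H4 cells stably expressing FYVE-RFP (H4-FYVE), grown in DMEM with 10% FBS, penicillin/streptomycin and 2 mM L-glutamine at 37°C, 5% CO2, seeded in 96-well plates and exposed to compound. Fixed in 4% paraformaldehyde, nuclei stained with 3 μg/ml DAPI, FYVE-RFP+ vesicles quantified by high-throughput fluorescence microscopy against DMSO control. Triplicate wells, mean ± SD.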"}, "H4 [11]": {"tested_on": "H4", "assay": "Increase in light chain 3-GFP+ autophagosome vesicle area per cell in human H4 cells at 7.71 uM after 24 hrs by high throughput fluorescence microscopy relative to control", "in_short": "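H4 cells stably expressing LC3-GFP, seeded in 96-well plates and exposed to compound for 24 h; screening concentrations were 3–12 μM, with rapamycin 0.22 μM and bafilomycin A1 0.40 μM. Cells fixed in 4% paraformaldehyde and stained with 3 μg/ml DAPI. Number, size and intensity of LC3-GFP spots measured by high-throughput fluorescence microscopy and expressed as percent of DMSO-treated wells. Rapamycin was the positive control. Triplicate wells, mean ± SD; experiments repeated three times.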"}, "H4 [12]": {"tested_on": "H4", "assay": "Increase in light chain 3-GFP+ autophagosome vesicle intensity per cell in human H4 cells at 7.71 uM after 24 hrs by high throughput fluorescence microscopy relative to control", "in_short": "as §3"}, "H4 [13]": {"tested_on": "H4", "assay": "Increase in light chain 3-GFP+ autophagosome vesicle area per cell in human H4 cells at 4.8 uM after 24 hrs by high throughput fluorescence microscopy relative to control", "in_short": "as §1"}, "H4 [14]": {"tested_on": "H4", "assay": "Effect on FYVE-RFP+ vesicle intensity per cell in human H4 cells after 8 hrs relative to control", "design": "concentration or dose not given beside the values", "in_short": "as §4"}, "H4 [15]": {"tested_on": "H4", "assay": "Effect on FYVE-RFP+ vesicle intensity per cell in human H4 cells after 4 hrs relative to control", "design": "concentration or dose not given beside the values", "in_short": "as §4"}}}
{"smiles": "NCCNS(=O)(=O)c1cccc2cnccc12", "values": [{"measurement": "Activity", "setting": "H4 [1]", "value": 100.94, "unit": "%"}, {"measurement": "Activity", "setting": "H4 [2]", "value": 15083, "unit": "%"}, {"measurement": "Activity", "setting": "H4 [3]", "value": 96.55, "unit": "%"}, {"measurement": "Activity", "setting": "H4 [4]", "value": 49.3, "unit": "%"}, {"measurement": "Activity", "setting": "H4 [5]", "value": 96.19, "unit": "%"}, {"measurement": "Activity", "setting": "H4 [6]", "value": 96.7, "unit": "%"}, {"measurement": "Activity", "setting": "H4 [7]", "value": 130.98, "unit": "%"}, {"measurement": "Activity", "setting": "H4 [8]", "value": 91.55, "unit": "%"}, {"measurement": "Activity", "setting": "H4 [9]", "value": 181.04, "unit": "%"}, {"measurement": "Activity", "setting": "H4 [10]", "value": 102.35, "unit": "%"}, {"measurement": "Activity", "setting": "H4 [11]", "value": 139.79, "unit": "%"}, {"measurement": "Activity", "setting": "H4 [12]", "value": 156.16, "unit": "%"}, {"measurement": "Activity", "setting": "H4 [13]", "value": 172.66, "unit": "%"}, {"measurement": "Activity", "setting": "H4 [14]", "value": 83.01, "unit": "%"}, {"measurement": "Activity", "setting": "H4 [15]", "value": 79.63, "unit": "%"}]}
